# HePTP inhibitor = inhibitors of human HePTP phosphatase, primary screen, biochemical, absorbance, leukemia target; Tyrosine-protein phosphatase non-receptor type 7 (Homo sapiens), P35236; recombinant HePTP phosphatase activity, OD absorbance; inhibition, % at 20 µM; actives 0.64% (n = 110,000); AID 521, 2006; in the data active means inhibition above about 50%;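 further: plate controls were vehicle for no effect and reference inhibitor for full effect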
# Target sequence (P35236 whole entry, looked up): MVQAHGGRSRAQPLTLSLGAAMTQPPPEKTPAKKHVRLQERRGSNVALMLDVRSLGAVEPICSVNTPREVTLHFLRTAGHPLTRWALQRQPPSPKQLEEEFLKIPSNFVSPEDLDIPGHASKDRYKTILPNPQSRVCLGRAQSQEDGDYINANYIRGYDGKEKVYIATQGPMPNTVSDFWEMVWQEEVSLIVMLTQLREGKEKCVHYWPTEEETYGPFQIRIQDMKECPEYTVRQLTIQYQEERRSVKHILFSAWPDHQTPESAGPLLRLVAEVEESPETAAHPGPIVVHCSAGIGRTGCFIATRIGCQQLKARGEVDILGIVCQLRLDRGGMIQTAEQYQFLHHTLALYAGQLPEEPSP
# PostGolgi ctrl = growth inhibition of yeast control strain, primary screen, counter-screen for post-Golgi transport modulator project | efflux-deficient yeast background strain, growth absorbance A615, 16 h | AID 738, 2007 | actives 5% (n = 98,000) | inhibition, % at 10 µM
# tolC growth inh = growth inhibitors of E. coli tolC mutant, primary screen, strain BW25113 ΔtolC::kan, 384-well | OD615 | growth inhibition, % at 10 µM (by protocol) | actives 2.2% (n = 65,000) | AID 573, 2007;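 active means growth inhibition at or above a cutoff equal to the mean over every tested compound plus 3 SD, cut at about 60% in these data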;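 further: growth measured after 20 h incubation at 37 °C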
#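 Material: E. coli BW25113 ΔtolC::kan, tolC deletion mutant strain. Measure: percent growth inhibition. Schedule: 37 °C, 20 h exposure. Doses: single-point testing at 10 µM. Signal: A615 absorbance measurement. Buffer or medium: kanamycin-containing LB broth (50 µg/mL).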
# PostGolgi yeast = phenotypic screen on post-Golgi transport, primary screen | post-Golgi transport phenotypic cell assay | actives 0.9% (n = 98,000) | inhibition, % at 10 µM;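 further: yeast cells grown in 1536-well plates; yeast grown about 18 h at 30C before absorbance read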
# PLAP activator = PLAP enzyme activators, biochemical, luminescence, HTS | Alkaline phosphatase, placental type (Homo sapiens), P05187 | purified PLAP enzyme, luminescent substrate read-out; stronger effect = higher value | activation fold at 20 µM | actives 1.2% (n = 96,000) | AID 696, 2007; in the data active means activation fold above about 2
# E coli WT exp = growth inhibitors of wild-type E. coli, primary screen, strain BW25113, expanded library, OD600 | OD600 absorbance | growth inhibition, % at 100 µM | actives 0.15% (n = 98,000) | AID 710, 2007;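 active means growth inhibition above about 50% at one test dose, limit read from the data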;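 further: growth measured after 20 h incubation at 37 °C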
# Starred values were filed as active, the others as inactive; . = not tested or not shown. A selection: hits, their analogues and other compounds. The true share with any hit is near 5.4%. Unless noted, no stated cut-off is given here; in the data, active means inhibition above about 30%; inactive means the rest.
SMILES,HePTP inhibitor,PostGolgi ctrl,tolC growth inh,PostGolgi yeast,PLAP activator,E coli WT exp
Cc1ccccc1N1C(=O)C(Cl)=C(N2CCCCCC2)C1=O,11,40*,41,-3,1,4
Cc1cc(Cn2c(C)nc3ccccc32)c(C)cc1Cn1c(C)nc2ccccc21,-14,.,.,.,.,.
Cc1cc2c(cc1C)CSC(c1ccccc1O)SC2,.,31*,.,1,0.8,0
Cc1ccc(S(=O)(=O)NC(CC(C)C)C(=O)Oc2ccc3c4c(c(=O)oc3c2)CCC4)cc1 (stereo not given),.,16,.,60*,1.2,-4
CCCOc1ccc(C(=O)NNC(=S)NC(=O)CC)cc1,.,99*,.,76*,1.2,68*
CCNc1nc(NC(C)C)nc(N(C#N)Cc2ccccc2)n1,12,22,67*,-4,1.1,1
O=C(c1cccn1C(O)(C(F)(F)F)C(F)(F)F)C(F)(F)F,5,.,.,.,.,.
COC(=O)c1ccc(NC(=O)c2ccoc2C)cc1,-8,.,.,.,.,.
Cc1cc(C)cc(-n2ccnc2SCC(=O)Nc2ccc3c(c2)OCCO3)c1,4,3,77*,-8,1.5,-12
CC(C)(C)n1ncc2c(=O)n(Cc3c(F)cccc3Cl)cnc21,.,4,14,-2,1.1,6
OCC1(CO)COC2(CCN(Cc3ccccc3)CC2)N1,3,.,.,.,.,.
COc1ccc2c(c1OC)C(=O)OC2CC(=O)c1cc(F)ccc1O (stereo not given),11,.,.,.,.,.
Cc1c(-c2nc(N)nc(Nc3ccc(F)cc3)n2)oc2ccccc12,11,40*,-2,7,1,-8
Clc1ccc(-c2nnc3sc(Cc4cccs4)nn23)c(Cl)c1,9,50*,18,-12,0.9,-2
COc1ccccc1NC(=O)COc1ccc(Cl)cc1,-14,.,.,.,.,.
CCOC(=O)N1CCC2(CC1)C(C#N)=C(N)Oc1c2sc2nc(C)cc(C)c12,2,55*,40,10,0.9,-3
O=C(CCNc1cccc(C(F)(F)F)c1)c1ccc([N+](=O)[O-])cc1,-2,.,.,.,.,.
Cc1cccc(-c2noc(-c3ccccc3C(=O)NCC3CCCO3)n2)c1 (stereo not given),8,31*,-11,-3,1.1,4
COc1nc(-c2ccccc2)cc(-c2ccc(OC)c(OC)c2)n1,10,38*,33,7,1.4,-22
CC(NS(=O)(=O)c1ccccc1)C(c1cccs1)N1CCN(c2ccccc2)CC1 (stereo not given),10,39*,27,-5,1.2,-8
Cc1onc(-c2ccccc2Cl)c1C(=O)Nc1sc2c(c1C(N)=O)CCCC2,6,.,.,.,.,.
CC(C)Oc1ccccc1C1CC(=O)Nc2cc3c(cc21)OCO3 (stereo not given),3,31*,10,2,0.8,3
COCCn1c(C)cc(C(=O)CSc2ccc3ccccc3n2)c1C,.,31*,.,0,1.4,-19
COc1ccccc1C(=O)Nc1ccc2nn(-c3ccc(F)cc3)nc2c1,7,.,.,.,.,.
COc1cccc2c1nc(C)c1cc(C)oc12,1,31*,10,11,1.1,4
SMILES,HePTP inhibitor,PostGolgi ctrl,tolC growth inh,PostGolgi yeast,PLAP activator,E coli WT exp
CC(=Nc1cccc(C)c1)c1sc2ccccc2c1O,.,7,.,4,0.8,1
Cc1cccc(-c2nnc(NC(=O)c3ccc(Cl)cc3)o2)c1,1,81*,100*,94*,1,30
CCOC(=O)N1CCC(NC(=O)CC(NS(=O)(=O)c2ccc(Cl)cc2)c2ccco2)CC1 (stereo not given),14,8,24,17,1.3,-3
Cc1nc(NC(=O)c2ccccc2)sc1-c1csc(NCc2ccccc2)n1,.,15,.,67*,1.4,-31
O=C(c1ccccc1)c1nc[nH]c1C(=O)Nc1ccccn1,-6,-2,-14,22,2.2*,2
O=C(O)CCCCCN1C(=O)C(=O)/C(=C(/O)c2ccc([N+](=O)[O-])cc2)C1c1cccc(F)c1 (stereo not given),-1,.,.,.,.,.
Cn1c(NC(=O)c2ccccc2)c(-c2cccs2)c(=O)c2ccccc21,.,25,.,0,0.8,-7
CCOC(=O)C1=C(c2ccccc2)N=c2s/c(=C\c3cccnc3)c(=O)n2C1c1cc(OC)ccc1OC (stereo not given),8,.,.,.,.,.
CC1=C(C(=O)OCCCc2ccccc2)C(c2ccccc2F)CC(=O)N1 (stereo not given),-6,.,.,.,.,.
Cc1ccccc1NC(=O)C(=O)NCc1ccc2c(c1)OCO2,-6,.,.,.,.,.
O=C(COC(=O)CSCC(=O)N1CCCCC1)Nc1ccc(Cl)cc1,6,36*,-8,-3,0.9,12
CC(C)N(Cc1nc(-c2ccccc2)no1)C(=O)c1ccc(Cl)cc1,1,10,68*,0,1.5,-5
CCOC(=O)C1CCN(Cc2ccc(O)c3ncccc23)CC1,4,15,-10,-10,1.8,2
O=C(COc1ccc(Cl)cc1Cl)NCCCCc1ccccc1,.,42*,.,-5,1.5,-3
S=C(Nc1ccccc1)Nc1ccc(Cl)cc1,8,.,.,.,.,.
O=C(Nc1ccc(Br)cc1Cl)Nn1cnnc1,7,34*,-8,3,1,7
COc1ccccc1NC(=O)N1CCCC1C(=O)NCc1ccc2c(c1)OCO2 (stereo not given),.,-8,.,-4,1.1,-12
COc1ccccc1-c1nnc(NC(=O)c2ccccc2F)o1,5,7,1,-8,1,7
O=[N+]([O-])c1cc(-c2nnc(-c3ccc(Cl)c([N+](=O)[O-])c3)o2)ccc1Cl,-4,.,.,.,.,.
Cc1cccc(OCCSc2nc3ccccc3n2CCO)c1,-5,.,.,.,.,.
Cc1cc2c(c(N)n1)c(=O)oc1ccccc12,3,6,20,2,0.9,0
O=C(NCCCNc1ccc([N+](=O)[O-])cc1Cl)c1ccccc1Cl,-5,.,.,.,.,.
CCC(C)C(NS(=O)(=O)c1ccc(C)cc1)C(=O)Oc1ccc2c3c(c(=O)oc2c1)CCC3 (stereo not given),.,33*,.,5,1,-5
CCOc1ccccc1NC(=O)CCC(=O)Nc1ccccc1OCC,.,8,.,-5,1.1,-5
COc1ccc(-n2c(SCC(=O)NNC(=O)c3ccccc3C)nnc2-c2ccncc2)cc1,.,-5,.,0,2.1*,6
c1nnc(NC2=NCCC2)s1,.,-2,.,-3,1,7
O=C(O)CCC(=O)Nc1nnc(C(F)(F)F)s1,-5,-1,4,-3,1,5
CCN(Cc1ccccc1)C(c1ccc(C)cc1)c1nnnn1C(C)(C)CC (stereo not given),.,9,.,7,0.9,-9
CCOc1ccc(CCNC(=O)C2CCC(=O)N2C2CCCCC2)cc1OCC (stereo not given),6,36*,-14,-3,1.2,2
CCOC(=O)CCCC[C@H]1SC[C@@H](NC(=O)OC)[C@H]1NC(=O)OC,11,.,.,.,.,.

# Screening results: PubChem, several laboratories
